Assay [1] deals with Rattus norvegicus. Briefly: Hypoglycemic activity in fasting rats at a dose of 30 mg/kg po. Format: functional, organism-based. Details: dose 30 mg/kg. The gist of the method:
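Normal rats, groups of four or five, fasted 16 h, then given vehicle or compound by mouth. Tail-vein blood sampled over 4 h for glucose (hexokinase method) and insulin (two-antibody radioimmunoassay). Comparison to vehicle control by Dunnett's two-tailed test.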

In assay [2] the test system is Rattus norvegicus. In words: Percent decrease of hyperglycemia at 30 min after glucose loading(1 g/kg ip) relative to vehicle control in rats at dose 30 mg/kg po. The assay is classed as functional. Details: scale not given: the % may be the effect or the level left. The gist of the method:
(§1)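 Normal rats, groups of four to six, fasted 16 h. Glucose given 1 g/kg ip, with oral vehicle or compound. Tail-vein blood glucose measured by the hexokinase method. Value is % reduction of hyperglycemia 30 min after the glucose load versus vehicle control. Dunnett's two-tailed test used.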

Assay [3] has as its system Rattus norvegicus. In words: Percent decrease of hyperglycemia at 30 min after glucose loading(1 g/kg ip) relative to vehicle control in rats at dose 100 mg/kg po. The assay is classed as functional. Details: scale not given: the % may be the effect or the level left. The gist of the method: as §1
In assay [4] the test system is Rattus norvegicus. Briefly: Percent decrease of hyperglycemia at 30 min after glucose loading(1 g/kg ip) relative to vehicle control in rats at dose 10 mg/kg po. The assay is classed as functional, organism-based. Details: dose 10 mg/kg. The gist of the method:
as §1

For assay [5], the system named is Rattus norvegicus. Briefly: Percent decrease of hyperglycemia at 30 min after glucose loading(1 g/kg ip) relative to vehicle control in rats at dose 100 mg/kg po. Format: functional, organism-based. Details: dose 100 mg/kg. The gist of the method:
as §1

Assay [6] relates to Rattus norvegicus. In words: Percent decrease of hyperglycemia at 30 min after glucose loading(1 g/kg ip) relative to vehicle control in rats at dose 30 mg/kg po. The assay is classed as functional, organism-based. Details: dose 30 mg/kg. The gist of the method:
as §1

Assay [7] deals with Rattus norvegicus. Briefly: Percent decrease of hyperglycemia at 30 min after glucose loading(1 g/kg ip) relative to vehicle control in rats at dose 3 mg/kg po. Format: functional. Details: scale not given: the % may be the effect or the level left. The gist of the method:
as §1

For assay [8], the system named is Rattus norvegicus. In words: Percent decrease of hyperglycemia at 30 min after glucose loading(1 g/kg ip) relative to vehicle control in rats at dose 10 mg/kg po. The assay is classed as functional. Details: scale not given: the % may be the effect or the level left. The gist of the method: as §1
Assay [9] deals with Rattus norvegicus. Briefly: Percent decrease of hyperglycemia at 30 min after glucose loading(1 g/kg ip) relative to vehicle control in rats at dose 1 mg/kg po. Format: functional, organism-based. Details: dose 1 mg/kg. The gist of the method: as §1

The source made the active and inactive calls. The calls are words filed in the database; no cut-off is given here.

As for `CC(=O)CCC(=O)[C@H]1CC[C@H](C)CC1`, the Effect result in the assay on Rattus norvegicus [1] and in the assay on Rattus norvegicus [4] was “inactive” throughout. For the same compound, the values for the Effect in the assay on Rattus norvegicus [2] and in the assay with Rattus norvegicus [3] were 30% and 31%, respectively.
With `C[C@H]1CC[C@H](S(=O)(=O)CCC(=O)O)CC1`, in the assay on Rattus norvegicus [5], the Effect entry was “inactive”.
Same read-out and setting: under `CC[C@H]1CC[C@H](C(=O)CCC(=O)O)CC1` stands “inactive”.
For the compound `O=C(O)CCC(=O)C1CCCCC1`, the Effect result in the assay with Rattus norvegicus [1] and with Rattus norvegicus [4] was “inactive” each time. The Effect came to 27% in the assay with Rattus norvegicus [2] and 26% in the assay on Rattus norvegicus [3].
For the compound `CC1(C)CCC(C(=O)CCC(=O)O)CC1`, in the assay on Rattus norvegicus [6], the Effect entry is “inactive”. The compound also registered an Effect in the assay with Rattus norvegicus [3] of 34%.
`C[C@H]1CC[C@H](CCCC(=O)O)CC1`: in the assay on Rattus norvegicus [5], the Effect entry was “inactive”.
As to `C[C@H]1CC[C@@H](C(=O)CCC(=O)O)CC1`, the Effect result in the assay on Rattus norvegicus [1] and in the assay with Rattus norvegicus [4] was “inactive” each time. Also, the Effect was 32% in the assay with Rattus norvegicus [2] and 44% with Rattus norvegicus [3].
In the case of `O=C(O)CCC(=O)C1CCCCCC1`, the Effect result in the assay with Rattus norvegicus [5] is “inactive”.
The same measure, in the same setting: under `CCC[C@H]1CC[C@H](C(=O)CCC(=O)O)CC1` stands “inactive”.
For the compound `CC1(C(=O)CCC(=O)O)CCCCC1`, in the assay with Rattus norvegicus [6], the Effect result was “inactive”. In addition, in the assay on Rattus norvegicus [3], the Effect is 28%.
Regarding `C[C@H]1CC[C@H](C(=O)CCC(N)=O)CC1`, the Effect result in the assay with Rattus norvegicus [1] and in the assay with Rattus norvegicus [4] was “inactive” in each case. For the same compound, the Effect is given as 27% in the assay with Rattus norvegicus [2] and 47% with Rattus norvegicus [3].
Turning to `C[C@H]1CC[C@H](C(=O)CCCC(=O)O)CC1`, in the assay with Rattus norvegicus [5], the Effect entry was “inactive”.
On the same count and under the same terms, next, `O=C(O)CCC(=O)C1CCCC1`: “inactive”; `C[C@H]1CC[C@H]([S+]([O-])CCC(=O)O)CC1` (some centres undefined): “inactive”.
The same measure, in the same setting: under `CC1CCCCC1C(=O)CCC(=O)O` (centres undefined) stands “inactive”.
For the compound `C[C@H]1CC[C@H](C(=O)CCC(=O)O)CC1`, the Effect worked out at 24% with Rattus norvegicus [7], 32% with Rattus norvegicus [8], 41% in the assay with Rattus norvegicus [2] and 65% in the assay with Rattus norvegicus [3]. Also, the Effect result in the assay with Rattus norvegicus [1] and in the assay on Rattus norvegicus [9] was “inactive” each time.
Regarding `C[C@H]1CC[C@H](C(=O)OCC(=O)O)CC1`, the Effect result in the assay on Rattus norvegicus [5] was “inactive”.
For the compound `C[C@H]1CC[C@H](C(=O)NCC(=O)O)CC1`, in the assay with Rattus norvegicus [5], the Effect result is “inactive”.
Regarding `CC1CCCC(C(=O)CCC(=O)O)C1` (centres undefined), the Effect result with Rattus norvegicus [6] is “inactive”. The same compound yielded an Effect in the assay with Rattus norvegicus [3] of 37%.

For the origin of these results see ChEMBL document CHEMBL1131449, “4-(trans-4-Methylcyclohexyl)-4-oxobutyric acid (JTT-608). A new class of antidiabetic agent” (1998).
